# Experimental data gathered from unrelated publications.
# Each line is one published result; the experiments were not run side by side.
# Target: Serine/threonine-protein kinase N2 (PKN2, Homo sapiens, UniProt Q16513)
SMILES,test,system,conditions,endpoint,result
O=C1NC(=O)c2cc(Nc3ccc(F)cc3)c(Nc3ccc(F)cc3)cc21,cell-free assay,,0.5 µM,remaining signal,102%
CCCS(=O)(=O)Nc1ccc(F)c(C(=O)c2c[nH]c3ncc(-c4ccc(Cl)cc4)cc23)c1F,"enzyme activity, inhibitor",,1 µM,inhibition,< 10%
CCCCN(CCCC)C(=O)CN1C[C@H](c2cc(OC)c3c(c2)OCO3)[C@@H](C(=O)O)[C@@H]1CC(C)(C)CCC,"cell-free assay, competition with immobilised ligand",,1 µM,remaining binding,100%
Cc1ccc(C(=O)Nc2ccc(CN3CCN(C)CC3)c(C(F)(F)F)c2)cc1C#Cc1cnc2cccnn12,"enzyme activity, inhibitor",,23.5 nM,remaining activity,99%
COc1cc(Cl)c(C(=O)N[C@@H](CN[C@H]2CC[C@@H](N)CC2)Cc2ccc(C#N)cc2)cc1-c1ccc(CN[C@H](C)c2ccc(C)cc2)o1,"enzyme activity, inhibitor",,1 µM,remaining activity,102%
Cc1cnc(NC2CCOCC2)nc1-n1cnc(C(=O)NC(CN)c2cc(F)cc(Cl)c2)c1 (stereo not shown),"enzyme activity, inhibitor, radiometric",,1 µM,remaining activity,63%
CNC(=O)c1cc(Oc2ccc(NC(=O)Nc3ccc(Cl)c(C(F)(F)F)c3)cc2)ccn1,"enzyme activity, inhibitor",,0.3 µM,inhibition,10%
COc1cc(Nc2cnc(C#N)c(O[C@H](C)CN(C)C)n2)ncc1-c1cnn(C)c1,"enzyme activity, inhibitor, radiometric",,10 µM,remaining activity,86%
O=S(=O)(c1cccc2cnccc12)N1CCCNCC1,cell-free assay,,0.5 µM,remaining signal,103%
Cc1cc(NC(=O)c2cccc3cc(-c4cccc5[nH]nc(N)c45)ccc23)ccc1F,"enzyme activity, inhibitor",,0.1 µM,activity vs control,101%
CN1CC(Oc2cnc(C#N)cc2-c2ccn3nc(NC(=O)C4CC4)cc3c2)C1,"enzyme activity, inhibitor",,1 µM,inhibition,15%
CCCOc1ccc(OC)c(F)c1C(=O)c1ccc(C(=O)N[C@@H]2CNC[C@H]2NC(=O)c2ccc3[nH]ncc3c2)cc1,"enzyme activity, inhibitor",,10 µM,remaining activity,-1%
CC(C)(C)c1nc(-c2cccc(NS(=O)(=O)c3c(F)cccc3F)c2F)c(-c2ccnc(N)n2)s1,"enzyme activity, inhibitor, radiometric",,1 µM,remaining activity,78%
CNC(=O)Nc1ccc2c(c1)CC[C@@]21OC(=O)N(CC(=O)N(Cc2ccc(F)cc2)[C@@H](C)C(F)(F)F)C1=O,"cell-free assay, competition with immobilised ligand",,1 µM,remaining binding,97%
Oc1cccc(-c2nc(N3CCOCC3)c3oc4ncccc4c3n2)c1,"enzyme activity, inhibitor",,10 µM,remaining activity,71%
Cc1ccc(Nc2nccc(N(C)c3ccc4c(C)n(C)nc4c3)n2)cc1S(N)(=O)=O,"enzyme activity, inhibitor",,10 µM,inhibition,34%
CN1CCC2(CC1)NC(=O)c1c(c3ccc(Cl)c(Cl)c3n1C)C2C#N (racemic),"thermal stability, DSF",,10 µM,ΔTm,2.5 °C
Cc1sc(C(=O)NC2COC2)cc1-n1cc(NC(=O)Nc2c(F)cccc2Cl)cn1,"enzyme activity, inhibitor",,10 µM,remaining activity,87.1%
O=C(Nc1cnc(Oc2ccc(F)cc2)nc1)N1CCc2ncccc2[C@@H]1c1ccc(F)cc1,"cell-free assay, competition with immobilised ligand",,1 µM,remaining binding,78%
CCN1CCN(Cc2ccc(NC(=O)c3ccc(C)c(Oc4ccnc5[nH]ccc45)c3)cc2C(F)(F)F)CC1,"target engagement in cells, inhibitor, chemoproteomics",Huh-7,10 µM,inhibition,-10.5%
CCC(=O)N[C@H]1CC[C@@H](C(=O)N(C)c2ccc(-c3nc4ccccc4o3)cc2)C1,"cell-free assay, competition with immobilised ligand",,1 µM,remaining binding,100%
CNCc1ccc(-c2cc(-c3nc(-c4ccc(S(=O)(=O)C(C)C)cc4)cnc3N)on2)cc1,"enzyme activity, inhibitor",,0.4 µM,inhibition,59%
COc1cc(-c2cc(-c3ccc(N4CCNCC4)cc3)cnc2C)cc(OC)c1OC,"enzyme activity, inhibitor",,1 µM,inhibition,1%
CCCOc1ccc([C@H]2[C@H](C(=O)O)[C@@H](c3ccc4c(c3)OCO4)CN2CC(=O)Nc2c(CC)cccc2CC)cc1,"cell-free assay, competition with immobilised ligand",,1 µM,remaining binding,100%
CCN(CC)CCNC(=O)c1c(C)[nH]c(/C=C2\C(=O)Nc3ccc(F)cc32)c1C,"enzyme activity, inhibitor",,0.3 µM,inhibition,24%
CCS(=O)(=O)c1cc2cc(C[C@@](O)(CC(C)(C)c3ccc(F)cc3C(N)=O)C(F)(F)F)[nH]c2cn1,"cell-free assay, competition with immobilised ligand",,1 µM,remaining binding,85%
Nc1nc(Nc2ccccc2)sc1C(=O)c1c(F)cccc1F,"enzyme activity, inhibitor",,10 µM,remaining activity,57%
Cc1ccc(NC(=O)c2ccc(CN3CCN(C)CC3)cc2)cc1Nc1nc(-c2cccnc2)cs1,cell-free assay,,0.5 µM,remaining signal,108%
Cn1c2c(Cl)c(Cl)ccc2c2cc[nH]c(=O)c21,"thermal stability, DSF",,10 µM,ΔTm,1.3 °C
CC(C)(O)[C@H]1CC[C@H](Nc2ccc3ncc(-c4cccc(C(F)(F)F)c4)n3n2)CC1,"enzyme activity, inhibitor",,1 µM,remaining activity,95.9%
Cc1cc(C)c(-n2ccn3nc(-c4cccnc4)cc23)cc1NC(=O)c1cc(C#N)cc(S(F)(F)(F)(F)F)c1,"cell-free assay, competition with immobilised ligand",,0.1 µM,remaining binding,100%
O=C(Nc1cnn(-c2csc(C(=O)NC3COC3)c2)c1)Nc1ccccc1Cl,"enzyme activity, inhibitor",,5 µM,remaining activity,112%
Cc1cc(-n2nc(Cc3cc(F)cc(C(F)(F)F)c3)nc2C)ccc1C(N)=O,"cell-free assay, competition with immobilised ligand",,1 µM,remaining binding,100%
CCCCNc1ncc2c(-c3ccc(F)cc3)nn(C[C@H]3CC[C@H](N)CC3)c2n1,"target engagement in cells, inhibitor, chemoproteomics",,20 mM,inhibition,2.9%
